Screening data: PubChem, The Scripps Research Institute Molecular Screening Center
Shown are actives, neighbours in structure and some others; about 4.6% of the full set was active somewhere.
TAAR1 antagonist – antagonists of human TAAR1; CHO RD-HGA16 TAAR1, Fluo-8 calcium fluorescence, antagonist; Q96RJ0; 1.5% of 360,000 active; inhibition, % at 3 µM;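 active = inhibition above a per-plate cutoff, the mean inhibition of test compounds on that plate plus 3 SD, cut at about 49% in these data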;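 also: 0% = DMSO plus EC80 beta-PEA response and 100% = DMSO alone without agonist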
Target sequence (Q96RJ0 whole entry, looked up): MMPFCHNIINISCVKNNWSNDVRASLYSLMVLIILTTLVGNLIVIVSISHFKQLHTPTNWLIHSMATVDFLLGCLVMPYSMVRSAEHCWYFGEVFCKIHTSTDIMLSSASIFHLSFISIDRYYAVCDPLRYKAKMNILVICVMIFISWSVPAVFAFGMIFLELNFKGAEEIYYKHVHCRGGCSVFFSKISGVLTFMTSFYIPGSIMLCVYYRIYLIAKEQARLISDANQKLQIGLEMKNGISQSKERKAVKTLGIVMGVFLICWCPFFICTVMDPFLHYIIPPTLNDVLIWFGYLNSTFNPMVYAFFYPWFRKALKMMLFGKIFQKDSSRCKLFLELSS
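System: RD-HGA16 CHO cells with stable hTAAR1 and Gα16 | Probe or stimulus: EC80 β-phenethylamine stimulus | Dosing: 3 µM, single point | Times: Dye loading 75 min at 37 °C, then 30 min room temperature | Measured by: Fluo-8 calcium-sensitive fluorescence | Read-out basis: % inhibition of agonist calcium response | Replicates: n of 1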
GPR7 antagonist – antagonists of human GPR7 (neuropeptides B/W receptor 1); AID 1861; inhibition, % at 4.4 µM; GPR7-expressing cells, fluorescence antagonist assay; P48145; 1.1% of 290,000 active; in the data active = inhibition above about 16%, passing the limit was not always enough;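 also: cells stimulated with the agonist NPW; 0% = agonist with vehicle and 100% = vehicle without agonist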
Target sequence (P48145 whole entry, looked up): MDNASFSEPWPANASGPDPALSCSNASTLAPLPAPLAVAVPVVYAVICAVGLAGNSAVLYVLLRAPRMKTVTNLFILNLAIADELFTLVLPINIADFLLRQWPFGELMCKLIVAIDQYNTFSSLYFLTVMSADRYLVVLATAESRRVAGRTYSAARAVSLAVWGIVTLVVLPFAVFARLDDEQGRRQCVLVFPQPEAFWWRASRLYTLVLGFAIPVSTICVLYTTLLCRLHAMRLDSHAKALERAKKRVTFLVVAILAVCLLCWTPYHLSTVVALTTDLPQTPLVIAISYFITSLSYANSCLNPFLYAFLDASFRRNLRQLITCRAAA
OX1R antag-1 – antagonists of human orexin 1 receptor. O43613. CHO/OX1R cells, Fluo-8 calcium fluorescence, orexin A. inhibition, % at 5 µM. 0.43% of 330,000 active. AID 434989;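 active = inhibition above its plate's threshold, mean inhibition of all tested compounds on the plate plus 3 SD, cut at about 37% in these data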;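 also: 0% = orexin A challenge wells and 100% = SB-334867-A antagonist wells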
OX1R antag-2 – blocks the human orexin 1 receptor; O43613; OX1R-expressing cells, FRET antagonist read-out; inhibition, % at 6.6 µM; 1.8% of 330,000 active; AID 485270; in the data active = inhibition mostly above about 38%, no sharp cut-off; inactive = mostly below about 40%;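 also: 0% = agonist challenge alone and 100% = reference antagonist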
CHO parental Ca – counter-screen for OX1R antagonists: effect in parental CHO cells; parental CHO-K1, ATP-induced calcium, Fluo-8 fluorescence; inhibition, % at 5.6 µM; 0.63% of 330,000 active; AID 463079;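 active = inhibition above that plate's mean sample inhibition plus 3 SD, cut at about 26% in these data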;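 also: 0% = ATP-challenged DMSO wells and 100% = DMSO wells without ATP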
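Assay system: parental CHO cells; Read-out basis: percent inhibition of ATP-evoked calcium rise, normalized to controls; Benchmarks: ATP and no-ATP DMSO wells; Compound dosing: single nominal dose of 5.6 µM per compound; Signal: Fluo-8 calcium dye fluorescence; Also added: ATP as calcium-mobilizing challenge; Repeats: singlicate.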
TAAR1 ag – human TAAR1 agonism; Q96RJ0; CHO RD-HGA16 TAAR1, Fluo-8 calcium fluorescence; vehicle wells 0%, saturating PEA agonist 100%; activation, % at 3 µM; 0.99% of 360,000 active; AID 624467;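 active = activation above the mean activation of all test compounds in the run plus 3 SD, cut at about 38% in these data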
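System: CHO-derived RD-HGA16 cells with stable Gα16 and human TAAR1. Times: 17-24 h plating, Fluo-8 75 min 37 °C, 30 min RT. Measured by: calcium-sensitive Fluo-8 signal, excitation 470-495, emission 515-575 nm. Read-out basis: % activation relative to PEA EC100 response. Control set: DMSO and PEA EC100. Repeats: no replicates (n 1).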
An asterisk follows results filed as active.

Screening O=C(NCc1ccco1)c1cccc2c1C(=O)c1ccc(/C=C/c3ccccc3)cc1S2(=O)=O returned TAAR1 antagonist 51*, OX1R antag-1 6, OX1R antag-2 16, CHO parental Ca -4 and TAAR1 ag 13.
COc1cc2c(cc1OC)-c1cc3ccc(OC)c(OC)c3c[n+]1CC2 was read as TAAR1 antagonist -19, OX1R antag-1 -13, OX1R antag-2 62*, CHO parental Ca -3 and TAAR1 ag 4.
O=C(N/N=C/c1ccc([N+](=O)[O-])o1)C(O)c1ccccc1 (centres undefined) was read as TAAR1 antagonist -11, GPR7 antagonist -6, OX1R antag-1 -3, OX1R antag-2 36*, CHO parental Ca -7 and TAAR1 ag 3.
Screening CCOc1ccc(CCNC(=O)CS(=O)Cc2nc(-c3ccccc3Cl)oc2C)cc1OCC (centres undefined) returned TAAR1 antagonist -19, GPR7 antagonist -12, OX1R antag-1 18, OX1R antag-2 72*, CHO parental Ca -25 and TAAR1 ag -1.
Screening O=C(Nc1ccccc1O)c1ccc2c(c1)C(=O)N(c1ccccc1)C2=O returned TAAR1 antagonist -17, GPR7 antagonist 13 and TAAR1 ag 3.
CCn1c(C)c(C)c2cc(C(=O)N3CCc4ccccc4C3)ccc21 was read as TAAR1 antagonist -10, GPR7 antagonist 8, OX1R antag-1 -19, OX1R antag-2 16, CHO parental Ca -22 and TAAR1 ag 3.
Screening O=C(NCc1ccccc1)c1onc(CSc2ccccc2)c1C(=O)NCC1CC1 returned TAAR1 antagonist 56*, OX1R antag-1 47, OX1R antag-2 62, CHO parental Ca 47* and TAAR1 ag 14.
O=C(NCCCc1ccccc1)c1ccccc1 was read as TAAR1 antagonist -4, GPR7 antagonist -3, OX1R antag-1 -21, OX1R antag-2 12, CHO parental Ca -18 and TAAR1 ag 22.
CCOC(=O)c1ccc(NC(=O)N2C3CCCC2CC(NC(C)=O)C3)cc1 (centres undefined) was read as TAAR1 antagonist -6, GPR7 antagonist 2, OX1R antag-1 -12, OX1R antag-2 -2, CHO parental Ca -5 and TAAR1 ag 1.
`COc1ccc(NC(=O)CN(C)C(=O)CCNC(=O)Nc2ccccc2)cc1` gave TAAR1 antagonist -20 and TAAR1 ag 9.
For Cc1cc([N+](=O)[O-])ccc1NC(=O)Nc1ccccc1F the results were TAAR1 antagonist 13, GPR7 antagonist -11, OX1R antag-1 -8, OX1R antag-2 5, CHO parental Ca -5 and TAAR1 ag 7.
CN(C(=O)Nc1ccc(Cl)c(Cl)c1)c1ccccc1C(=O)O was read as TAAR1 antagonist 20, GPR7 antagonist -7, OX1R antag-1 18, OX1R antag-2 10, CHO parental Ca 35* and TAAR1 ag 7.
c1ccc(Cn2nnnc2C(c2cccnc2)N2CCN(c3ccccc3)CC2)cc1 (centres undefined) was read as TAAR1 antagonist 51*, GPR7 antagonist -11, OX1R antag-1 -13, OX1R antag-2 11, CHO parental Ca -12 and TAAR1 ag 22.
For CCOC(=O)N1CCN(C(=O)CCn2c(=S)[nH]c3ccsc3c2=O)CC1 the results were TAAR1 antagonist -72, GPR7 antagonist -11, OX1R antag-1 -16, OX1R antag-2 1, CHO parental Ca -10 and TAAR1 ag -1.
For COc1ccc(NS(=O)(=O)c2ccc(C(=O)N3CCN(c4ccc(F)cc4)CC3)cc2)cc1 the results were TAAR1 antagonist 43, OX1R antag-1 34, OX1R antag-2 8, CHO parental Ca 27* and TAAR1 ag 17.
NS(=O)(=O)c1ccc(N/N=C/c2ccc(O)cc2O)c([N+](=O)[O-])c1 was read as TAAR1 antagonist 10, GPR7 antagonist 1, OX1R antag-1 4, OX1R antag-2 20, CHO parental Ca 1 and TAAR1 ag 3.
CC1CCc2sc(C(=O)OCC(=O)NCc3ccc(F)cc3)cc2C1 (centres undefined) was read as TAAR1 antagonist 4, GPR7 antagonist -2, OX1R antag-1 -14, OX1R antag-2 29, CHO parental Ca -9 and TAAR1 ag -1.
Screening O=C1Nc2ccc(S(=O)(=O)N3CCCC3)c3cccc1c23 returned TAAR1 antagonist -4, GPR7 antagonist -1, OX1R antag-1 -8, OX1R antag-2 19, CHO parental Ca -6 and TAAR1 ag 7.
For CCN(c1ccccc1)S(=O)(=O)c1ccc(OC)c(NC(=O)CNCCc2ccccc2)c1 the results were TAAR1 antagonist 55*, GPR7 antagonist 5, OX1R antag-1 -10, OX1R antag-2 27, CHO parental Ca 14 and TAAR1 ag 31.
Screening Cc1ccc(OCC(=O)N2CCc3ccccc3C2)c(C)c1 returned TAAR1 antagonist 3, GPR7 antagonist 5, OX1R antag-1 -9, OX1R antag-2 5, CHO parental Ca -12 and TAAR1 ag 42*.
Screening COc1ccc(OC)c2sc(N3CCN(C(=O)c4ccc([N+](=O)[O-])s4)CC3)nc12 returned TAAR1 antagonist 21, OX1R antag-1 1, OX1R antag-2 46*, CHO parental Ca 4 and TAAR1 ag 6.
For CC(C)NC(=O)C1C(c2ccc(C(F)(F)F)cc2)=Nc2ccccc2N1C(=O)c1cccc2ccccc12 (centres undefined) the results were TAAR1 antagonist -13 and TAAR1 ag -2.
For CC1(C)CC[C@]2(C(=O)O[C@@H]3OC(CO)[C@@H](O)[C@H](O)[C@H]3O)CC[C@]3(C)C(=CCC4[C@@]5(C)CC[C@H](O[C@@H]6OC(C(=O)O)[C@@H](O)[C@H](O)[C@H]6O)C(C)(C)C5CC[C@]43C)[C@@H]2C1 (some centres undefined) the results were TAAR1 antagonist 27, OX1R antag-1 88*, OX1R antag-2 12, CHO parental Ca 100* and TAAR1 ag 17.
CC(C)c1c(C(=O)N/N=C/C=C/c2ccccc2)nnn1-c1nonc1N was read as TAAR1 antagonist 34, GPR7 antagonist 6, OX1R antag-1 -15, OX1R antag-2 -1, CHO parental Ca -8 and TAAR1 ag 42*.
CSc1ccc(S(=O)(=O)NCC(=O)OC2CCOC2=O)cc1[N+](=O)[O-] (centres undefined) was read as TAAR1 antagonist -26, OX1R antag-1 -13, OX1R antag-2 66*, CHO parental Ca 3 and TAAR1 ag 1.
For Cc1ccc(NC(=O)/C(=C/c2cccc([N+](=O)[O-])c2)NC(=O)C2CCCCC2)cc1 the results were TAAR1 antagonist -14, GPR7 antagonist -1, OX1R antag-1 -28, OX1R antag-2 5, CHO parental Ca -18 and TAAR1 ag 3.
`COc1ccccc1OCCNS(=O)(=O)c1ccc2oc3ccccc3c2c1` gave TAAR1 antagonist -4, GPR7 antagonist -6, OX1R antag-1 25, OX1R antag-2 63, CHO parental Ca -16 and TAAR1 ag 5.
Screening Fc1ccccc1CN1CCCN(C(=S)Nc2cccc(Cl)c2)C1 returned TAAR1 antagonist 10, GPR7 antagonist 2, OX1R antag-1 6, OX1R antag-2 27, CHO parental Ca 40* and TAAR1 ag 12.
COc1ccc(CN2CCC[C@]3(N[C@H](c4ccc(C)cc4)[C@@H]4C(=O)N(C)C(=O)[C@@H]43)C2=O)cc1 was read as TAAR1 antagonist -13 and TAAR1 ag 3.
